The subject of data set [1] is Radical scavenging activity. The experiment in a line: Antioxidant activity assessed by DPPH radical scavenging assay. Type of data set: functional. In a few lines:
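Test samples at several concentrations in EtOH mixed 1:1 by volume with a 200 μM DPPH solution in EtOH. After 1 min shaking, incubated 30 min at room temperature in the dark, then A517 read. Sample-only wells without DPPH corrected for colour. Done in triplicate, reported as mean ± SD. IC50 is the sample concentration scavenging 50% of DPPH.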
In general terms: DPPH is a stable violet radical that fades when it is reduced.

A further data set concerns RAW. The experiment in a line: Inhibition of LPS and IFN-gamma-activated NO production in murine RAW 264.7 cells. The conditions noted are these: Mus musculus.
Data set [2] is described as follows: Antioxidant activity assessed by ORAC assay. The data set is classed as functional. In a few lines:
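Samples at several concentrations combined with potassium phosphate buffer (7.5 mM as added) and sodium fluorescein probe (63 nM as added), then preincubated 5 min at 37 °C. Reaction started with AAPH (12.8 mM as added). Fluorescence (ex 485/em 538 nm) read every 2 min until decay neared zero. Trolox standard. Done in triplicate, reported as mean ± SD in μmol Trolox equivalents per μmol sample.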

Data set [3] is described as follows: Cytotoxicity against murine RAW 264.7 cells by MTT assay. The data set is classed as cell-based. The conditions noted are these: mouse. In outline:
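MTT viability measured in RAW 264.7 cultures from the LPS/IFN-γ-stimulated NO assay, in duplicate, to flag cytotoxic concentration ranges.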
In general terms: Tetrazolium assays rely on reduction of a dye to a coloured formazan, in cell work by metabolically active cells.

SMILES strings stand for the structures. pIC50: −log10 of the molar value. Activity calls are given as the source filed them. The rule behind the calls is not given here.

For the compound `COc1ccc(CCc2cc(OC)c(OC)c(OC)c2)cc1OC`, the pIC50 is below 3.70 in data set [1] and 4.32 in the data set on RAW. In addition, in data set [2], the outcome was inactive.
`O=C1O[C@H]([C@@H](O)CO)C(O)=C1O` [ASCORBIC ACID] had a pIC50 in data set [1] of 4.74.
Turning to `COc1cc(CCc2cc(OC)c(OC)c(OC)c2)ccc1O`, the pIC50 in data set [1] was 4.66. Besides, in data set [2], the outcome was Active. In addition, the Activity entry in data set [3] was “Toxic”.
The compound `Oc1ccc(/C=C/c2cc(O)cc(O)c2)cc1` [RESVERATROL] had a pIC50 with RAW of 4.63.
In the case of `COc1cc(CCc2cc(OC)c(O)c(OC)c2)ccc1O` [MOSCATILIN], the pIC50 in data set [1] was 4.84; in the data set with RAW, 4.43. In addition, the result in data set [2] was Active.
`COc1ccc(CCc2cc(OC)c(O)c(OC)c2)cc1OC`: the negative-log IC50 (pIC50) in data set [1] is 4.85. Besides, the result in data set [2] was Active. In data set [3], the Activity entry is given as “Toxic”.
With `COc1cc(O)cc2c1-c1ccc(O)cc1C2=O` [NOBILONE], the figures for the pIC50 (in data set [1]; with RAW) were below 3.70 and 4.42, respectively. In addition, the outcome in data set [2] was Active.
In data set [1], `COc1cccc(CCc2cc(O)c(O)c(OC)c2)c1` showed a pIC50 of 4.39.
On to `COc1cc(CC(O)c2cc(OC)c(O)c(OC)c2)ccc1O` (stereo not given) [NOBILIN D], for which the negative logarithm of the IC50 (pIC50) in data set [1] is 4.70; in the data set with RAW it was 4.82. Also, in data set [2], the outcome was Active.
For the compound `COc1cccc(CCc2cc(OC)c(O)c3c2C(Cc2cccc(OC)c2)c2cc(O)c(O)c(OC)c2O3)c1` (stereo not given) [NOBILIN E], the pIC50 in data set [1] is 4.68; in the data set on RAW, 4.72.
As for `COc1cc(O)cc2c1-c1c(O)ccc(O)c1C2=O`, the pIC50 is 4.79 in data set [1] and 4.87 in the data set with RAW. Moreover, in data set [2], the outcome was Active.
In data set [1], `Cc1cc(C(C)(C)C)c(O)c(C(C)(C)C)c1` [BUTYLATED HYDROXYTOLUENE] showed a pIC50 of 4.04.
`COc1cc(O)cc(CCc2ccc(O)c(OC)c2)c1` [GIGANTOL]: the pIC50 was 4.25 in data set [1] and 4.48 with RAW. In data set [2], the result was Active.

Broadly, the pIC50 is the IC50 on a negative log10 scale, so that one unit is a factor of ten.

For the origin of these results see ChEMBL document CHEMBL1138407, “Bioactive bibenzyl derivatives and fluorenones from Dendrobium nobile” (J Nat Prod, 2007).
